Test results as given in ChEMBL document CHEMBL3351236, “Prodrug oncrasin-266 improves the stability, pharmacokinetics, and safety of NSC-743380” (Bioorg Med Chem, 2014).
The source made the active and inactive calls. The rule behind the calls is not given here.

Assays:
[1] = test system: Mus musculus; test: Toxicity in Balb/c mouse assessed as histopathological changes in liver at 150 mg/kg, ip dosed once using compound formulated in Solutol HS15 and ethyl alcohol measured after 48 hrs; conditions: in vivo
[2] = test system: Tumour; test: Drug level in tumor of Balb/c mouse xenografted with human Calu3 cells assessed as aldehyde metabolite level at 60 mg/kg, iv using compound formulated in Solutol HS15 and ethyl alcohol measured after 24 hrs by HPLC/MS method; assay type: ADME, organism-based, Neoplasm, Calu-3; set-up: dose 60 mg/kg, route intravenous; conditions: in vivo
In short: (§1)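 Nude mice bearing subcutaneous Calu3 xenografts, 1 mouse per treatment group. Organs and tumor were taken 24 h later and kept at −80°C, then homogenized in methanol (50 mg/ml) on ice. Homogenate was extracted with acetonitrile containing 0.2% formic acid plus an internal standard, centrifuged, and the supernatant analyzed by HPLC/MS.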

[3] = test system: Lung; test: Drug level in lung of Balb/c mouse xenografted with human Calu3 cells assessed as aldehyde metabolite level at 60 mg/kg, iv using compound formulated in Solutol HS15 and ethyl alcohol measured after 24 hrs by HPLC/MS method; assay type: ADME, organism-based, Calu-3; set-up: dose 60 mg/kg, route intravenous; conditions: in vivo
In short: as §1

[4] = Stability in powder form in non-evacuated chambers at 4 degC by HPLC method; assay type: physicochemical
In short: (§2)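 Powders were kept at 4°C, room temperature (21°C) or 37°C and sampled for up to 90 days. Each aliquot was dissolved in DMSO, diluted with 9 volumes acetonitrile, and analyzed by HPLC for purity.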

[5] = test system: Mus musculus; test: Toxicity in Balb/c mouse assessed as survival at 300 mg/kg, ip using compound formulated in Solutol HS15 and ethyl alcohol; assay type: organism-based; set-up: dose 300 mg/kg, route intraperitoneal; conditions: in vivo
In short: (§3)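 Acute toxicity: 3 Balb/c mice (7–8 weeks) per group, given i.p. 300 mg/kg on day 1 and again on day 2. Deaths were recorded by day; survivors were followed for 2 weeks.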

[6] = Half life in Balb/c mouse at 25 mg/kg, iv using compound formulated in Solutol HS15 and ethyl alcohol by HPLC/MS method; assay type: ADME, organism-based; set-up: dose 25 mg/kg, route intravenous; conditions: in vivo
In short: (§4)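 Balb/c mice received 25 mg/kg by tail vein in Solutol HS15/ethanol vehicle. Blood was drawn from the tail vein at 0, 1, 2, 3.5, 7 and 24 h, 3 mice per time point, into lithium-heparin tubes. Plasma (50 µl) was precipitated with 150 µl acetonitrile containing 0.2% formic acid and internal standard, iced 15 min, centrifuged, and the supernatant analyzed by HPLC/MS for parent and released drug.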

[7] = test system: Spleen; test: Drug level in spleen of Balb/c mouse xenografted with human Calu3 cells assessed as aldehyde metabolite level at 60 mg/kg, iv using compound formulated in Solutol HS15 and ethyl alcohol measured after 24 hrs by HPLC/MS method; assay type: ADME, organism-based, Calu-3; set-up: dose 60 mg/kg, route intravenous; conditions: in vivo
In short: as §1

[8] = test system: Lung; test: Drug level in lung of Balb/c mouse xenografted with human Calu3 cells assessed as oncrasin-72 level at 60 mg/kg, iv using compound formulated in Solutol HS15 and ethyl alcohol measured after 24 hrs by HPLC/MS method; assay type: ADME, organism-based, Calu-3; set-up: dose 60 mg/kg, route intravenous; conditions: in vivo
In short: as §1

[9] = Stability in injectable solution with Solutol HS15 and ethyl alcohol and 0.9% NaCl assessed as drug hydrolysis within 7 hrs at 37 degC by HPLC method; assay type: physicochemical; conditions: read-out: Drug degradation
[10] = test system: Mus musculus; test: Toxicity in Balb/c mouse assessed as mortality level at 300 mg/kg, ip using compound formulated in Solutol HS15 and ethyl alcohol measured after 1 day; assay type: organism-based; set-up: dose 300 mg/kg, route intraperitoneal; conditions: in vivo, 24 h
In short: as §3

[11] = test system: Mus musculus; test: Toxicity in Balb/c mouse assessed as serum ALT level at 150 mg/kg, ip dosed daily for 3 days using compound formulated in Solutol HS15 and ethyl alcohol measured on day 6; assay type: organism-based; set-up: dose 150 mg/kg, route intraperitoneal; conditions: in vivo, 72 h
[12] = test system: Plasma; test: Pro-drug conversion in human plasma assessed as oncrasin-72 release by HPLC method; assay type: ADME, cell-free
[13] = Stability in powder form in non-evacuated chambers at 37 degC after 90 days by HPLC method; assay type: physicochemical; conditions: read-out: Stability
In short: as §2

[14] = test system: Mus musculus; test: Toxicity in Balb/c mouse assessed as mortality at 150 mg/kg, ip dosed daily for 3 days using compound formulated in Solutol HS15 and ethyl alcohol measured on day 5; assay type: organism-based; set-up: dose 150 mg/kg, route intraperitoneal; conditions: in vivo, 72 h
[15] = test system: Mus musculus; test: Toxicity in Balb/c mouse assessed as serum ALT level at 25 mg/kg, ip dosed daily for 8 days using compound formulated in Solutol HS15 and ethyl alcohol measured on day 6; assay type: organism-based; set-up: dose 25 mg/kg, route intraperitoneal; conditions: in vivo, 192 h
[16] = Stability in stock solution with Solutol HS15 and ethyl alcohol solvent at 4 degC by HPLC method; assay type: physicochemical
In short: (§5)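 Stock solutions were made by dissolving compound in 75% (w/v) Solutol HS15 in ethanol (about 20% v/v ethanol). Final concentrations were 8 mg/ml for prodrug and 5 mg/ml for parent. Stocks were stored at 4°C or room temperature; aliquots were frozen at −20°C before HPLC.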

[17] = test system: NCI-H460; test: Anticancer activity against human H460 cells at 0.03 to 30 uM by sulforhodamine B assay; assay type: functional, cell-based
In short: (§6)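 Sulforhodamine B viability assay on lung cancer cells exposed to a range of compound concentrations for 3 days. Untreated reference: DMSO-treated cells set as 100. Values are mean ± SD of quadruplicate wells.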

[18] = test system: NCI-H1299; test: Anticancer activity against human H1299 cells at 0.03 to 30 uM by sulforhodamine B assay; assay type: functional, cell-based
In short: as §6

[19] = test system: Intestine; test: Drug level in intestine of Balb/c mouse xenografted with human Calu3 cells assessed as aldehyde metabolite level at 60 mg/kg, iv using compound formulated in Solutol HS15 and ethyl alcohol measured after 24 hrs by HPLC/MS method; assay type: ADME, organism-based, Calu-3; set-up: dose 60 mg/kg, route intravenous; conditions: in vivo
In short: as §1

[20] = test system: NCI-H157; test: Anticancer activity against human NCI-H157 cells at 0.03 to 30 uM by sulforhodamine B assay; assay type: functional, cell-based
In short: as §6

[21] = test system: Kidney; test: Drug level in kidney of Balb/c mouse xenografted with human Calu3 cells assessed as aldehyde metabolite level at 60 mg/kg, iv using compound formulated in Solutol HS15 and ethyl alcohol measured after 24 hrs by HPLC/MS method; assay type: ADME, organism-based, Calu-3; set-up: dose 60 mg/kg, route intravenous; conditions: in vivo
In short: as §1

[22] = test system: Mus musculus; test: Toxicity in Balb/c mouse assessed as serum AST level at 25 mg/kg, ip dosed daily for 8 days using compound formulated in Solutol HS15 and ethyl alcohol; conditions: in vivo, 192 h
[23] = test system: Liver; test: Drug level in liver of Balb/c mouse xenografted with human Calu3 cells assessed as aldehyde metabolite level at 60 mg/kg, iv using compound formulated in Solutol HS15 and ethyl alcohol measured after 24 hrs by HPLC/MS method; assay type: ADME, organism-based, Calu-3; set-up: dose 60 mg/kg, route intravenous; conditions: in vivo
In short: as §1

[24] = test system: Mus musculus; test: Toxicity in Balb/c mouse assessed as changes in blood cell parameters at 150 mg/kg, ip dosed daily for 3 days using compound formulated in Solutol HS15 and ethyl alcohol measured after 48 hrs; assay type: organism-based; set-up: dose 150 mg/kg, route intraperitoneal; conditions: in vivo
[25] = Stability in injectable solution with Solutol HS15 and ethyl alcohol and 0.9% NaCl assessed as drug hydrolysis within 7 hrs at room temperature by HPLC method; assay type: physicochemical; conditions: injectable solution; read-out: Drug degradation
[26] = test system: Mus musculus; test: Toxicity in Balb/c mouse assessed as serum AST level at 150 mg/kg, ip dosed daily for 3 days using compound formulated in Solutol HS15 and ethyl alcohol measured on day 6; assay type: organism-based; set-up: dose 150 mg/kg, route intraperitoneal; conditions: in vivo, 72 h
[27] = Stability in powder form in non-evacuated chambers at 37 degC after 1 to 14 days by HPLC method; assay type: physicochemical
In short: as §2

[28] = Stability in powder form in non-evacuated chambers at room temperature by HPLC method; assay type: physicochemical
In short: as §2

[29] = test system: Calu-3; test: Anticancer activity against human Calu3 cells at 0.03 to 30 uM by sulforhodamine B assay; assay type: functional, cell-based
In short: as §6

[30] = Pro-drug conversion in pH 7.4 PBS solution assessed as oncrasin-72 release at 0.5 mg/ml by HPLC method; assay type: ADME; conditions: buffer, TDE = time-dependent effect
In short: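 Stock in DMSO/acetonitrile was diluted in PBS pH 7.4 to 0.5 mg/ml, with final 12% DMSO and 18% acetonitrile. Incubated at 37°C for up to 24 h. Aliquots taken at 0.5, 1, 3, 6 and 24 h were held at −20°C, then diluted 50-fold in acetonitrile for HPLC. One of two experiments shown.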

[31] = test system: Kidney; test: Drug level in kidney of Balb/c mouse xenografted with human Calu3 cells assessed as oncrasin-72 level at 60 mg/kg, iv using compound formulated in Solutol HS15 and ethyl alcohol measured after 24 hrs by HPLC/MS method; assay type: ADME, organism-based, Calu-3; set-up: dose 60 mg/kg, route intravenous; conditions: in vivo
In short: as §1

[32] = test system: Mus musculus; test: Toxicity in Balb/c mouse assessed as serum ALP level at 25 mg/kg, ip dosed daily for 8 days using compound formulated in Solutol HS15 and ethyl alcohol measured on day 6; assay type: organism-based; set-up: dose 25 mg/kg, route intraperitoneal; conditions: in vivo, 192 h
[33] = test system: Liver; test: Drug level in liver of Balb/c mouse xenografted with human Calu3 cells assessed as oncrasin-72 level at 60 mg/kg, iv using compound formulated in Solutol HS15 and ethyl alcohol measured after 24 hrs by HPLC/MS method; assay type: ADME, organism-based, Calu-3; set-up: dose 60 mg/kg, route intravenous; conditions: in vivo
In short: as §1

[34] = test system: Tumour; test: Drug level in tumor of Balb/c mouse xenografted with human Calu3 cells assessed as oncrasin-72 level at 60 mg/kg, iv using compound formulated in Solutol HS15 and ethyl alcohol measured after 24 hrs by HPLC/MS method; assay type: ADME, organism-based, Neoplasm, Calu-3; set-up: dose 60 mg/kg, route intravenous; conditions: in vivo
In short: as §1

[35] = Drug level in liver of Balb/c mouse xenografted with human Calu3 cells at 60 mg/kg, iv using compound formulated in Solutol HS15 and ethyl alcohol measured after 24 hrs by HPLC/MS method; assay type: ADME, organism-based, Calu-3; set-up: dose 60 mg/kg, route intravenous; conditions: read-out: Drug uptake
In short: as §1

[36] = test system: Mus musculus; test: Half life in Balb/c mouse assessed as oncrasin-72 release at 25 mg/kg, iv using compound formulated in Solutol HS15 and ethyl alcohol by HPLC/MS method; assay type: ADME, organism-based; set-up: dose 25 mg/kg, route intravenous; conditions: in vivo
In short: as §4

[37] = Stability in stock solution with Solutol HS15 and ethyl alcohol solvent at room temperature by HPLC method; assay type: physicochemical
In short: as §5

[38] = test system: Mus musculus; test: Toxicity in Balb/c mouse assessed as serum ALP level at 150 mg/kg, ip dosed daily for 3 days using compound formulated in Solutol HS15 and ethyl alcohol measured on day 6; assay type: organism-based; set-up: dose 150 mg/kg, route intraperitoneal; conditions: in vivo, 72 h

O=C(CC1CCCCC1)OCc1cn(Cc2cccc(Cl)c2)c2ccccc12
Activity [1]: Non-toxic
Drug uptake [2]: 4.4 µg/g
Drug uptake [3]: 68.4 µg/g
Stability [4]: 90 days
Survival [5]: 2 weeks
half-life [6]: 1 h
Drug uptake [7]: 34 µg/g
Drug uptake [8]: 7.7 µg/g
degraded at 7 h [9]: > 10%
Activity [10]: Toxic
Activity [11]: 115.5 U/L
Drug metabolism [12]: metabolite_detected
remaining at 2160 h [13]: < 5%
Activity [14]: Non-toxic
Activity [15]: 36.3 U/L
Stability [16]: 4 weeks
Activity [17]: Active
Activity [18]: inactive
Drug uptake [19]: 5.9 µg/g
Activity [20]: Active
Drug uptake [21]: 26.5 µg/g
Activity [22]: 94 U/L
Drug uptake [23]: 14.9 µg/g
Activity [24]: Non-toxic
degraded at 7 h [25]: 10%
Activity [26]: 325.5 U/L
Stability [27]: Stable
Stability [28]: 90 days
Activity [29]: Active
Drug metabolism [30]: tde
Drug uptake [31]: 7.3 µg/g
Activity [32]: 76 U/L
Drug uptake [33]: 12.6 µg/g
Drug uptake [34]: 4.7 µg/g
concentration at 24 h [35]: 157000 ng/g
t1/2 [36]: 1.25 h
Stability [37]: 2 weeks
Activity [38]: 50 U/L
